Assay results from ChEMBL document CHEMBL4190407, “Identification of Morpholino Thiophenes as Novel Mycobacterium tuberculosis Inhibitors, Targeting QcrB” (J Med Chem, 2018).
Converted amounts (≈) assume the structure as drawn. The source made the active and inactive calls. The calls are words filed in the database; no cut-off is given here.

Tests used:
[1] = Intrinsic clearance in CD-1 mouse liver microsomes in presence of NADPH up to 30 mins by UPLC-MS/MS analysis; assay type: ADME, microsome; conditions: 0.5 h
Vero [2] = assay: Cytotoxicity against African green monkey Vero cells assessed as growth inhibition measured after 2 days by CellTiter-Glo assay; assay type: cell-based; conditions: Chlorocebus sabaeus, 48 h
[3] = system: Mycobacterium tuberculosis; assay: Antimycobacterial activity against Mycobacterium tuberculosis H37Rv ATCC 25618 after 5 days; assay type: functional; conditions: H37Rv ATCC 25618, 120 h
How it was run: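 Growth measured in Middlebrook 7H9 with 10% OADC and 0.05% Tween 80 under aerobic conditions, covering H37Rv (ATCC 25618) and QcrB mutant strains. Growth read after 5 days at 37 °C. MIC90 is the concentration giving 90% growth inhibition, obtained by curve fitting (Levenberg–Marquardt). Mean ± SD of at least two independent experiments.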

Mus musculus [4] = assay: AUC in C57 Black mouse at 3 mg/kg, iv administered as bolus dose by UPLC-MS/MS analysis; assay type: ADME, organism-based; conditions: in vivo
Mus musculus [5] = assay: Toxicity in C57BL/6 mouse infected with Mycobacterium tuberculosis H37Rv at 100 mg/kg, po for 4 consecutive days starting from day 5 post infection; assay type: organism-based; conditions: in vivo
Mus musculus [6] = assay: In vivo drug metabolism in C57 Black mouse assessed as de-ethylation at 3 mg/kg, iv administered as bolus dose or 10 mg/kg, po via gavage by UPLC-MS/MS analysis; assay type: ADME, organism-based
[7] = molecular target: Cytochrome bc1 complex cytochrome b subunit (Mycobacterium tuberculosis (strain ATCC 25618 / H37Rv)) (UniProt P9WP37); assay: Inhibition of QcrB in Mycobacterium tuberculosis H37Rv ATCC 25618 assessed as reduction in ATP level measured after 24 hrs by BacTiter-Glo assay
How it was run: (§1)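 H37Rv exposed to compounds for 24 h. Intrabacterial ATP measured by BacTiter-Glo as relative luminescence units, with growth followed by OD590. Representative of 2 independent experiments.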

Mus musculus [8] = assay: In vivo drug metabolism in C57 Black mouse assessed as oxidation of morpholine at 3 mg/kg, iv administered as bolus dose or 10 mg/kg, po via gavage by UPLC-MS/MS analysis; assay type: ADME, organism-based
Mus musculus [9] = assay: Toxicity in C57BL/6 mouse infected with Mycobacterium tuberculosis H37Rv at 30 mg/kg, po for 8 consecutive days starting from day 1 post infection; assay type: organism-based; conditions: in vivo
[10] = molecular target: Cytochrome bc1 complex cytochrome b subunit (Mycobacterium tuberculosis (strain ATCC 25618 / H37Rv)) (UniProt P9WP37); assay: Inhibition of QcrB in Mycobacterium tuberculosis H37Rv ATCC 25618 assessed as reduction in ATP level measured up to 0.1 uM after 24 hrs by BacTiter-Glo assay; how it was run: as §1
Cytochrome P450 2C9 = Cytochrome P450 2C9 (Homo sapiens, UniProt P11712); assay: Inhibition of CYP2C9 (unknown origin); assay type: ADME
[11] = Clearance in human liver microsomes; assay type: ADME, microsome
Cytochrome P450 1A2 = molecular target: T1, Cytochrome P450 1A2 (Homo sapiens, UniProt P05177); assay: Inhibition of CYP1A2 (unknown origin); assay type: ADME
T1 sequence (P05177 whole entry): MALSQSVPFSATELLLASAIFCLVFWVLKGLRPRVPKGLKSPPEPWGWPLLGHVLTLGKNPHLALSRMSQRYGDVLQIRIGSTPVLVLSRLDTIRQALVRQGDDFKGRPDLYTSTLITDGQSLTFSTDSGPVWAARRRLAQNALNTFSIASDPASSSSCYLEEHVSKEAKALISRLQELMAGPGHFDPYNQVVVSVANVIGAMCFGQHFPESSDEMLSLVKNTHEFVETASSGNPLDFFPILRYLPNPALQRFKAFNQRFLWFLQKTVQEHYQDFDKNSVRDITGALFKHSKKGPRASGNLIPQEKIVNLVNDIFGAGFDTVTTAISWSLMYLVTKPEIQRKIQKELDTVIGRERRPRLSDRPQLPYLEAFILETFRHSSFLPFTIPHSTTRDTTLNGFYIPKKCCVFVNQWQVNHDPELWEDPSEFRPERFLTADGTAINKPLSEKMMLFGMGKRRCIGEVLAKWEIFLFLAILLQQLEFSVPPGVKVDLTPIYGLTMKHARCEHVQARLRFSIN

Cytochrome P450 2C19 = Cytochrome P450 2C19 (Homo sapiens, UniProt P33261); assay: Inhibition of CYP2C19 (unknown origin); assay type: ADME
Cytochrome P450 2D6 = Cytochrome P450 2D6 (Homo sapiens, UniProt P10635); assay: Inhibition of CYP2D6 (unknown origin); assay type: ADME
Vero [12] = assay: Cytotoxicity against African green monkey Vero cells; assay type: cell-based; conditions: chlorocebus sabaeus

Cytochrome bc1 complex cytochrome b subunit (Mycobacterium tuberculosis (strain ATCC 25618 / H37Rv)), sequence (P9WP37 whole entry, one chain of several): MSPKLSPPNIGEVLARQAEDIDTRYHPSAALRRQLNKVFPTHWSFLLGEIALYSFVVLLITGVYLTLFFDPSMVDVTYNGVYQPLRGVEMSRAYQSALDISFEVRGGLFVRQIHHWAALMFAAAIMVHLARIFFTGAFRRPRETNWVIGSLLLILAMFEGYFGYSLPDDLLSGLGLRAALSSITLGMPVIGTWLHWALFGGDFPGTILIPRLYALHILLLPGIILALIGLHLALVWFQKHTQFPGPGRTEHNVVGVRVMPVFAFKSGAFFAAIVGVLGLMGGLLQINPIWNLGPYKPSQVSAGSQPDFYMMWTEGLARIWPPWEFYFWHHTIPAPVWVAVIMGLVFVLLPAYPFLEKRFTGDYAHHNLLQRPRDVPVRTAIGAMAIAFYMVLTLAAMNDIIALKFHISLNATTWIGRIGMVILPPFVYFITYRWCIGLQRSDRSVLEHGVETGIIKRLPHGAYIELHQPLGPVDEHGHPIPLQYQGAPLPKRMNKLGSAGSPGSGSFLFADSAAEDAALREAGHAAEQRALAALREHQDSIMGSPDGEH
Cytochrome P450 2C19, sequence (P33261 whole entry): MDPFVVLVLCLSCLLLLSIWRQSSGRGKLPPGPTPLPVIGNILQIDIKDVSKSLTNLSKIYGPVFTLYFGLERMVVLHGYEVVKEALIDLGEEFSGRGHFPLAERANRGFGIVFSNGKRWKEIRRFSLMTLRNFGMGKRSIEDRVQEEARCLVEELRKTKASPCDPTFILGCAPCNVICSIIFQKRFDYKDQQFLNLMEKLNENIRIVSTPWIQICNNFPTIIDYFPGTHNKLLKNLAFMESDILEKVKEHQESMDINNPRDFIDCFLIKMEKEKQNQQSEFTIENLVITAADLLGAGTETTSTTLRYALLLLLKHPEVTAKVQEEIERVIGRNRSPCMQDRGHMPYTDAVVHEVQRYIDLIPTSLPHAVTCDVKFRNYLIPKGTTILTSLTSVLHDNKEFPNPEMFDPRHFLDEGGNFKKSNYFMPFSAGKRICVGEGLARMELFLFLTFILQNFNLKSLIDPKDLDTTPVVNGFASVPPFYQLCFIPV
Cytochrome P450 2D6, sequence (P10635 whole entry): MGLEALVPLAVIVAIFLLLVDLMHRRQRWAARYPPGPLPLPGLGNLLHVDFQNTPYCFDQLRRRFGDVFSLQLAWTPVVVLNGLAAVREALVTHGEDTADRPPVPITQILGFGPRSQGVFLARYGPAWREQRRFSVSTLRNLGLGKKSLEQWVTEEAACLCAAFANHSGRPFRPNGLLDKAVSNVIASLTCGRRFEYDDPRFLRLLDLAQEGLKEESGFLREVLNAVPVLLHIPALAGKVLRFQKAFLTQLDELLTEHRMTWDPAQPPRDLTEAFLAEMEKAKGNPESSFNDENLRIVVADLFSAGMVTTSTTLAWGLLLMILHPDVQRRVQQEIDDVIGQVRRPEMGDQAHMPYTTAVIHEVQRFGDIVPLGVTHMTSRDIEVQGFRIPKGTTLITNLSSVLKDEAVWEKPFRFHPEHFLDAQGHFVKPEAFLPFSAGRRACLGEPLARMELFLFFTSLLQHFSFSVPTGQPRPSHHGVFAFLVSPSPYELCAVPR
Cytochrome P450 2C9, sequence (P11712 whole entry): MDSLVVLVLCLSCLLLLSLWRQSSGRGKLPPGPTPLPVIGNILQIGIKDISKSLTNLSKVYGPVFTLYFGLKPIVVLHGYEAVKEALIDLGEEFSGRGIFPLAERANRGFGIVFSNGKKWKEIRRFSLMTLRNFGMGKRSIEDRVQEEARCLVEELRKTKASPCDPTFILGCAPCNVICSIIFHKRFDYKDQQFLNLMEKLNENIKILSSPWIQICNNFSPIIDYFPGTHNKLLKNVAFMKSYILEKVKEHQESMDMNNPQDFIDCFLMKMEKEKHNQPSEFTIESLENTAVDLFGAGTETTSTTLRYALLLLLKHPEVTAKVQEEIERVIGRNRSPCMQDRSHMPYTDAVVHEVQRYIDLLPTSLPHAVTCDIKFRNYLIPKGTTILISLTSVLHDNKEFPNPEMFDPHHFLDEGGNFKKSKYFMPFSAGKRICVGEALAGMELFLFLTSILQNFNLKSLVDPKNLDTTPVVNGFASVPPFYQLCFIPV

Compound: NC(=O)c1ccc(N2CCOCC2)cc1OCCc1ccccc1
- intrinsic clearance [1]: 12 mL/min/g

Compound: NC(=O)c1sc(-n2nccn2)cc1OCCc1ccccc1
- intrinsic clearance [1]: 30 mL/min/g

Compound: NC(=O)c1sc(N2CCOCC2)cc1OCc1ccccc1
- intrinsic clearance [1]: 14 mL/min/g

Compound: COc1ccccc1CCOc1cc(N2CCOCC2)sc1C(N)=O
- intrinsic clearance [1]: 26 mL/min/g

Compound: CON(C)C(=O)c1sc(N2CCOCC2)cc1OCCc1ccccc1
- IC50 (Vero [2]): 78 µM

Compound: CNC(=O)c1sc(N2CC3CC2CO3)cc1OCCc1ccccc1 (stereo not drawn)
- intrinsic clearance [1]: 13 mL/min/g

Compound: NC(=O)c1sc(N2CCOCC2)cc1CCCc1ccc(F)cc1
- MIC90 [3]: 0.9 µM (≈ 0.314 µg/mL)
- intrinsic clearance [1]: 13 mL/min/g
- IC50 (Vero [2]): > 100 µM

Compound: COc1ccc(CCOc2cc(N3CCOCC3)sc2C(N)=O)cc1
- MIC90 [3]: 0.6 to 0.63 µM (≈ 0.217 to 0.228 µg/mL)

Compound: CC1COCCN1c1cc(OCCc2ccccc2)c(C(N)=O)s1 (stereo not drawn)
- MIC90 [3]: > 20 µM
- intrinsic clearance [1]: 11 mL/min/g
- IC50 (Vero [2]): 77 µM

Compound: NC(=O)c1sc(CN2CCOCC2)cc1OCCc1ccccc1
- intrinsic clearance [1]: 3 mL/min/g

Compound: CC1(COc2cc(N3CCOCC3)sc2C(N)=O)COC1
- AUC (Mus musculus [4]): 980000 ng·min/mL

Compound: NC(=O)c1sc(N2CCOCC2)cc1OCCc1ccc(OC(F)(F)F)cc1
- MIC90 [3]: 0.2 to 0.24 µM (≈ 0.0833 to 0.0999 µg/mL)
- Activity (Mus musculus [5]): Non-Toxic
- Drug metabolism (Mus musculus [6]): Metabolite_Detected
- inhibition [7]: Dose-dependent effect
- Drug metabolism (Mus musculus [8]): Metabolite_Detected

Compound: NC(=O)c1sc(N2CCOCC2)cc1OCCN1CCOCC1
- intrinsic clearance [1]: 0.9 mL/min/g

Compound: COc1c(N2C[C@@H]3CCCN[C@@H]3C2)c(F)cc2c(=O)c(C(=O)O)cn(C3CC3)c12 [MOXIFLOXACIN]
- Activity (Mus musculus [9]): Non-Toxic

Compound: O=C(NO)c1sc(N2CCOCC2)cc1OCCc1ccccc1
- intrinsic clearance [1]: 6 mL/min/g

Compound: COCCN(C)c1cc(OCCc2ccccc2)c(C(N)=O)s1
- MIC90 [3]: > 20 µM
- intrinsic clearance [1]: 28 mL/min/g
- IC50 (Vero [2]): > 100 µM

Compound: NC(=O)c1sc(N2CCOCC2=O)cc1OCCc1ccccc1
- intrinsic clearance [1]: 7 mL/min/g

Compound: NC(O)C1SC(N2CCOCC2)CC1OCC(F)(F)C1CCCCC1 (stereo not drawn)
- MIC90 [3]: > 20 µM
- intrinsic clearance [1]: 19 mL/min/g
- IC50 (Vero [2]): 95 µM

Compound: COc1cccc(CCOc2cc(N3CCOCC3)sc2C(N)=O)c1
- intrinsic clearance [1]: 10 mL/min/g

Compound: CCc1nc2ccc(Cl)cn2c1C(=O)NCc1ccc(N2CCC(c3ccc(OC(F)(F)F)cc3)CC2)cc1
- inhibition [10]: Active

Compound: CNC(=O)c1sc(N2CCOCC2)cc1OCCc1ccccc1
- intrinsic clearance [1]: 36 mL/min/g
- inhibition [7]: Dose-dependent effect

Compound: NC(=O)c1sc(N2CCOCC2)cc1OCCc1cccc(F)c1
- intrinsic clearance [1]: 18 mL/min/g
- inhibition [7]: Dose-dependent effect

Compound: COC(=O)c1sc(N2CCOCC2)cc1OCCc1ccccc1
- intrinsic clearance [1]: 50 mL/min/g

Compound: CO[C@H]1/C=C/O[C@@]2(C)Oc3c(C)c(O)c4c(O)c(c(/C=N/N5CCN(C)CC5)c(O)c4c3C2=O)NC(=O)/C(C)=C\C=C\[C@H](C)[C@H](O)[C@@H](C)[C@@H](O)[C@@H](C)[C@H](OC(C)=O)[C@@H]1C
- inhibition [10]: Active

Compound: CCOC(=O)NC(=O)c1sc(N2CCOCC2)cc1OCCc1ccccc1
- intrinsic clearance [1]: 1 mL/min/g

Compound: NC(=O)c1sc(N2CCOCC2)cc1OCCc1ccccc1
- AUC (Mus musculus [4]): 29000 ng·min/mL
- INH (Cytochrome P450 2C9): 5.1 µM
- MIC90 [3]: 0.72 to 0.8 µM (≈ 0.239 to 0.266 µg/mL)
- CLH [11]: 3.5 mL/min/g
- INH (Cytochrome P450 1A2): < 5 µM
- INH (Cytochrome P450 2C19): 5.9 µM
- INH (Cytochrome P450 2D6): 5 µM
- inhibition [7]: Dose-dependent effect
- Activity (Vero [12]): > 100 µM
